Tests used:
[1] = test system: PCNA expression in Hela cells; assay: PCNA mRNA expression by quantitative RT-PCR; assay type: cell-based, human; settings: for inhibition at 10 µM: Homo sapiens, HeLa, read-out: Inhibition of PCNA expression; for inhibition rate of the expression of PCNA: Hela cells, qRT-PCR, 5 μM as printed in abstract
ERK5 = ERK5 (Homo sapiens, UniProt Q13164); assay: Z'-LYTE Kinase Assay, Ser/Thr 4 peptide; assay type: biochemical; settings: read-out: IC50 against ERK5 (Z'-LYTE kinase assay)
ERK5, sequence (Q13164 2-816): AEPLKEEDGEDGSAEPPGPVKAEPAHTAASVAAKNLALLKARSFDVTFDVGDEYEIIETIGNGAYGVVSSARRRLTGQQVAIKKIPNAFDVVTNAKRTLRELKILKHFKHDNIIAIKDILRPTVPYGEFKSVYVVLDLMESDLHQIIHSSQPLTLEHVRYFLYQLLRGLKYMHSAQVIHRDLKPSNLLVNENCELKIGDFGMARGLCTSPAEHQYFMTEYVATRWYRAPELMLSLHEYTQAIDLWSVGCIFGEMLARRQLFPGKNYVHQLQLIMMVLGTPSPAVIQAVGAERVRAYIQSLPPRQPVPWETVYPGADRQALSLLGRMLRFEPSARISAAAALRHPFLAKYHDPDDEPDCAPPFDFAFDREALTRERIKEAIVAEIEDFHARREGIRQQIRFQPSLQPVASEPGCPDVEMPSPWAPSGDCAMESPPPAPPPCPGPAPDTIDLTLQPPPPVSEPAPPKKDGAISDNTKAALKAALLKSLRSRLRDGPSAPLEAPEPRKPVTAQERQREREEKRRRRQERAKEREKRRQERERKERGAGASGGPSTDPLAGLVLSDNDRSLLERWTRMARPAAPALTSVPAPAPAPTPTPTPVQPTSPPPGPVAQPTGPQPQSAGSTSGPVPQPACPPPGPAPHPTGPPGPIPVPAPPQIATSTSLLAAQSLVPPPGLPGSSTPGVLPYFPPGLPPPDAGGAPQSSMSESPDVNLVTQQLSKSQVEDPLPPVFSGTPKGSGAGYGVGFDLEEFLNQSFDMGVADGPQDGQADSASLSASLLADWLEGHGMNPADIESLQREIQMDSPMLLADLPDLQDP
Method in brief: (§1)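 Coupled-enzyme, antibody-free fluorescence kinase assay on HeLa cell lysates (10–100 µg per well). Substrates: Ser/Thr 4 peptide for ERK5, Ser/Thr 3 peptide for ERK1/2. Test compound at 1.25, 2.5, 5 and 10 µM. Coumarin (Ex 400/Em 445 nm) and fluorescein (Ex 400/Em 520 nm) emissions read on a plate reader.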

ERK1/2 = assay: Z'-LYTE Kinase Assay, Ser/Thr 3 peptide; assay type: biochemical, human; settings: 1.25, 2.5, 5, and 10 µM
Method in brief: as §1

[2] = test system: AP-1 reporter in HeLa cells; assay: ERK5-driven AP-1 reporter assay; assay type: cell-based, human; settings: 5 µM
Method in brief: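 HeLa cells (2 × 10^5 per well, 6-well) transiently lipofected with an AP-1-luc reporter vector carrying six AP-1 response elements. After transfection, cells received 5 µM test compound. AP-1 mRNA measured by RT-PCR (TRIzol RNA, reverse transcription, duplicate real-time reactions), with GAPDH as normaliser and the 2−∆∆Cq method.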

Hela cells [3] = assay: DAPI staining assay; assay type: cell-based, human; settings: 5 µM, 24 h, compared to DMSO
Method in brief: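 HeLa cells (5 × 10^3) seeded in 24-well plates for 24 h, treated 24 h with test compound (1, 2.5 or 5 µM in methods). Fixed in 4% paraformaldehyde 10 min, washed, stained with 300 nM DAPI 15 min in the dark. Nuclear morphology of apoptotic cells examined by fluorescence microscopy.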

Hela cells [4] = assay: Annexin V/Propidium iodide flow cytometry; assay type: cell-based, human; settings: 5 µM, 24 h
Method in brief: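 Apoptosis assay: HeLa cells (5 × 10^5) seeded in 6-well plates for 24 h, serum-starved 20 h, then exposed to test compound for 24 h (1, 2.5 or 5 µM in methods). Annexin V-FITC/PI kit staining, flow cytometry. Quadrants: lower right early apoptotic, upper right late apoptotic, upper left necrotic. Mean ± SD of three independent experiments.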

SMILES | inhibition at 10 µM [1] | inhibition rate of the expression of PCNA [1] | IC50 (ERK5) | effect on ERK1/2 kinase activity (ERK1/2) | expression of AP-1 [2] | apoptosis by DAPI staining (Hela cells [3]) | increase of late apoptotic events compared with DMSO (Hela cells [4])
COC(C)c1n(CCC(C)C)c2ccccc2[n+]1Cc1cc(OCCC(C)C)c2ccccc2c1OCCC(C)C (stereo not drawn) [4j, 3-((1,4-Bis(isoamyloxy)naphthalen-2-yl)methyl)−1-isoamyl-2-(1-methoxyethyl)−1H-benzo[d]imidazol-3-ium bromide] | 57.4% |  |  |  |  |  | 
CC(C)CCOc1cc(C[n+]2cn(CCC(C)C)c3cc(Br)c(Br)cc32)c(OCCC(C)C)c2ccccc12 [4m, 3-((1,4-Bis(isoamyloxy)naphthalen-2-yl)methyl)−5,6-dibromo-1-isoamyl-1H-benzo[d]imidazol-3-ium bromide] | 57% |  |  |  |  |  | 
Cc1cc2c(cc1C)[n+](Cc1cc(OCCC(C)C)c3ccccc3c1OCCC(C)C)cn2CCC(C)C.[Br-] [4k, 3-((1,4-Bis(isoamyloxy)naphthalen-2-yl)methyl)−1-isoamyl-5,6-dimethyl-1H-benzo[d]imidazol-3-ium bromide] | 70.2% | 70.2% | 9 µM | did not inhibit ERK1/2 kinase activity | significantly decreased | triggered apoptosis | 14%
CC(C)CCOc1cc(C[n+]2c(C(C)C)n(CCC(C)C)c3ccccc32)c(OCCC(C)C)c2ccccc12.[Br-] [4e, 3-((1,4-bis(isopentyloxy)naphthalen-2-yl)methyl)−1-isoamyl-2-isopropyl-1H-benzo[d]imidazol-3-ium bromide] |  | 61.1% | 5.1 µM | did not inhibit ERK1/2 kinase activity | significantly decreased | triggered apoptosis | 10.8%
